ChEMBL document CHEMBL3046615, “Isolation of nematicidal compounds from Tagetes patula L. yellow flowers: structure-activity relationship studies against cyst nematode Heterodera zeae infective stage larvae” (2011)
Activity calls are given as the source filed them. The calls are words filed in the database; no cut-off is given here.

Experiments:
Heterodera zeae [1] = experiment: Nematicidal activity against Heterodera zeae infective stage larvae assessed as nematode mortality at 5% under light conditions measured 5 to 60 min post dose by stereoscopic microscopy; format: functional, organism-based
In short: (§1)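 H. zeae freshly hatched second-stage juveniles, 100 per plate, three replicates, at 28 ± 2 °C under light or in a dark box. Dilutions are % of a stock: 30 mg/mL for extracts/fractions, 1 mg/mL for pure compounds. Methanol-, DMSO- or water-soluble samples were tested in glass cavity blocks. Petroleum ether-soluble samples were air-dried in the block and covered with agar pieces bearing cultured larvae. Mortality was followed over 5–60 min; each value is the mean of three experiments.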

Heterodera zeae [2] = experiment: Nematicidal activity against Heterodera zeae infective stage larvae assessed as nematode mortality at 1% under dark conditions measured 5 to 60 min post dose by stereoscopic microscopy; format: functional, organism-based; in short: as §1
Heterodera zeae [3] = experiment: Nematicidal activity against Heterodera zeae infective stage larvae assessed as nematode mortality at 0.125% under dark conditions measured 5 to 60 min post dose by stereoscopic microscopy; format: functional, organism-based; in short: as §1
Heterodera zeae [4] = experiment: Nematicidal activity against Heterodera zeae infective stage larvae assessed as nematode mortality at 0.5% under dark conditions measured 5 to 60 min post dose by stereoscopic microscopy; format: functional, organism-based; in short: as §1
Heterodera zeae [5] = experiment: Nematicidal activity against Heterodera zeae infective stage larvae assessed as nematode mortality at 0.25% under light conditions measured 5 to 60 min post dose by stereoscopic microscopy; format: functional, organism-based; in short: as §1
Heterodera zeae [6] = experiment: Nematicidal activity against Heterodera zeae infective stage larvae assessed as nematode mortality at 0.5% under dark conditions measured 48 hr post dose by stereoscopic microscopy; format: functional
In short: (§2)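 Freshly hatched H. zeae second-stage juveniles, 100 per Petri plate, three replicates. Samples in MeOH, DMSO or water were tested in glass cavity blocks; petroleum ether samples were dried onto the block and larvae transferred on agar pieces. Percentages are dilutions of 30 mg/mL stocks (extracts/fractions) or 1 mg/mL stocks (pure compounds). Incubated at 28 ± 2 °C in light or dark box; mortality averaged over three replicates.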

Heterodera zeae [7] = experiment: Nematicidal activity against Heterodera zeae infective stage larvae assessed as nematode mortality at 0.25% under light conditions measured 48 hr post dose by stereoscopic microscopy; format: functional; in short: as §2
Heterodera zeae [8] = experiment: Nematicidal activity against Heterodera zeae infective stage larvae assessed as nematode mortality at 0.25% under light conditions measured 24 hr post dose by stereoscopic microscopy; format: functional; in short: as §2
Heterodera zeae [9] = experiment: Nematicidal activity against Heterodera zeae infective stage larvae assessed as nematode mortality at 2% under dark conditions measured 5 to 60 min post dose by stereoscopic microscopy; format: functional, organism-based; in short: as §1
Heterodera zeae [10] = experiment: Nematicidal activity against Heterodera zeae infective stage larvae assessed as nematode mortality at 0.5% under dark conditions measured 72 hr post dose by stereoscopic microscopy; format: functional; in short: as §2
Heterodera zeae [11] = experiment: Nematicidal activity against Heterodera zeae infective stage larvae assessed as nematode mortality at 0.25% under dark conditions measured 24 hr post dose by stereoscopic microscopy; format: functional; in short: as §2
Heterodera zeae [12] = experiment: Nematicidal activity against Heterodera zeae infective stage larvae assessed as nematode mortality at 0.5% under light conditions measured 24 hr post dose by stereoscopic microscopy; format: functional; in short: as §2
Heterodera zeae [13] = experiment: Nematicidal activity against Heterodera zeae infective stage larvae assessed as nematode mortality at 0.125% under light conditions measured 24 hr post dose by stereoscopic microscopy; format: functional; in short: as §2
Heterodera zeae [14] = experiment: Nematicidal activity against Heterodera zeae infective stage larvae assessed as nematode mortality at 0.5% under dark conditions measured 24 hr post dose by stereoscopic microscopy; format: functional; in short: as §2
Heterodera zeae [15] = experiment: Nematicidal activity against Heterodera zeae infective stage larvae assessed as nematode mortality at 0.25% under dark conditions measured 72 hr post dose by stereoscopic microscopy; format: functional; in short: as §2
Heterodera zeae [16] = experiment: Nematicidal activity against Heterodera zeae infective stage larvae assessed as nematode mortality at 1% under dark conditions measured 24 hr post dose by stereoscopic microscopy; format: functional; in short: as §2
Heterodera zeae [17] = experiment: Nematicidal activity against Heterodera zeae infective stage larvae assessed as nematode mortality at 0.5% under light conditions measured 5 to 60 min post dose by stereoscopic microscopy; format: functional, organism-based; in short: as §1
Heterodera zeae [18] = experiment: Nematicidal activity against Heterodera zeae infective stage larvae assessed as nematode mortality at 0.25% under dark conditions measured 5 to 60 min post dose by stereoscopic microscopy; format: functional, organism-based; in short: as §1
Heterodera zeae [19] = experiment: Nematicidal activity against Heterodera zeae infective stage larvae assessed as nematode mortality at 1% under dark conditions measured 48 hr post dose by stereoscopic microscopy; format: functional; in short: as §2
Heterodera zeae [20] = experiment: Nematicidal activity against Heterodera zeae infective stage larvae assessed as nematode mortality at 1% under light conditions measured 24 hr post dose by stereoscopic microscopy; format: functional; in short: as §2
Heterodera zeae [21] = experiment: Nematicidal activity against Heterodera zeae infective stage larvae assessed as nematode mortality at 5% under dark conditions measured 5 to 60 min post dose by stereoscopic microscopy; format: functional, organism-based; in short: as §1
Heterodera zeae [22] = experiment: Nematicidal activity against Heterodera zeae infective stage larvae assessed as nematode mortality at 0.125% under light conditions measured 5 to 60 min post dose by stereoscopic microscopy; format: functional, organism-based; in short: as §1
Heterodera zeae [23] = experiment: Nematicidal activity against Heterodera zeae infective stage larvae assessed as nematode mortality at 0.25% under dark conditions measured 48 hr post dose by stereoscopic microscopy; format: functional; in short: as §2
Heterodera zeae [24] = experiment: Nematicidal activity against Heterodera zeae infective stage larvae assessed as nematode mortality at 1% under light conditions measured 5 to 60 min post dose by stereoscopic microscopy; format: functional, organism-based; in short: as §1
Heterodera zeae [25] = experiment: Nematicidal activity against Heterodera zeae infective stage larvae assessed as nematode mortality at 0.125% under light conditions measured 48 hr post dose by stereoscopic microscopy; format: functional; in short: as §2
Heterodera zeae [26] = experiment: Nematicidal activity against Heterodera zeae infective stage larvae assessed as nematode mortality at 0.125% under dark conditions measured 48 hr post dose by stereoscopic microscopy; format: functional; in short: as §2
Heterodera zeae [27] = experiment: Nematicidal activity against Heterodera zeae infective stage larvae assessed as nematode mortality at 0.5% under light conditions measured 72 hr post dose by stereoscopic microscopy; format: functional; in short: as §2
Heterodera zeae [28] = experiment: Nematicidal activity against Heterodera zeae infective stage larvae assessed as nematode mortality at 1% under dark conditions measured 72 hr post dose by stereoscopic microscopy; format: functional; in short: as §2
Heterodera zeae [29] = experiment: Nematicidal activity against Heterodera zeae infective stage larvae assessed as nematode mortality at 1% under light conditions measured 72 hr post dose by stereoscopic microscopy; format: functional; in short: as §2
Heterodera zeae [30] = experiment: Nematicidal activity against Heterodera zeae infective stage larvae assessed as nematode mortality at 1% under light conditions measured 48 hr post dose by stereoscopic microscopy; format: functional; in short: as §2
Heterodera zeae [31] = experiment: Nematicidal activity against Heterodera zeae infective stage larvae assessed as nematode mortality at 0.125% under dark conditions measured 24 hr post dose by stereoscopic microscopy; format: functional; in short: as §2
Heterodera zeae [32] = experiment: Nematicidal activity against Heterodera zeae infective stage larvae assessed as nematode mortality at 0.125% under light conditions measured 72 hr post dose by stereoscopic microscopy; format: functional; in short: as §2
Heterodera zeae [33] = experiment: Nematicidal activity against Heterodera zeae infective stage larvae assessed as nematode mortality at 2% under light conditions measured 5 to 60 min post dose by stereoscopic microscopy; format: functional, organism-based; in short: as §1
Heterodera zeae [34] = experiment: Nematicidal activity against Heterodera zeae infective stage larvae assessed as nematode mortality at 0.125% under dark conditions measured 72 hr post dose by stereoscopic microscopy; format: functional; in short: as §2
Heterodera zeae [35] = experiment: Nematicidal activity against Heterodera zeae infective stage larvae assessed as nematode mortality at 0.5% under light conditions measured 48 hr post dose by stereoscopic microscopy; format: functional; in short: as §2
Heterodera zeae [36] = experiment: Nematicidal activity against Heterodera zeae infective stage larvae assessed as nematode mortality at 0.25% under light conditions measured 72 hr post dose by stereoscopic microscopy; format: functional; in short: as §2

Compound	Activity (Heterodera zeae [1])	Activity (Heterodera zeae [2])	Activity (Heterodera zeae [3])	Activity (Heterodera zeae [4])	Activity (Heterodera zeae [5])	mortality (Heterodera zeae [6]) [%]	mortality (Heterodera zeae [7]) [%]	mortality (Heterodera zeae [8]) [%]	Activity (Heterodera zeae [9])	mortality (Heterodera zeae [10]) [%]	mortality (Heterodera zeae [11]) [%]	mortality (Heterodera zeae [12]) [%]	mortality (Heterodera zeae [13]) [%]	mortality (Heterodera zeae [14]) [%]	mortality (Heterodera zeae [15]) [%]	mortality (Heterodera zeae [16]) [%]	Activity (Heterodera zeae [17])	Activity (Heterodera zeae [18])	mortality (Heterodera zeae [19]) [%]	mortality (Heterodera zeae [20]) [%]	further results
COc1c(O[C@@H]2O[C@H](CO)[C@@H](O)[C@H](O)[C@H]2O)cc2oc(-c3ccc(O)c(O)c3)c(O)c(=O)c2c1O [PATULITRIN]	inactive	inactive	inactive	inactive	inactive	20	20	0	inactive	40	0	0	0	0	20	0	inactive	inactive	40	0	Activity (Heterodera zeae [21]): inactive; Activity (Heterodera zeae [22]): inactive; mortality (Heterodera zeae [23]): 10%; Activity (Heterodera zeae [24]): inactive; mortality (Heterodera zeae [25]): 0%; mortality (Heterodera zeae [26]): 0%; mortality (Heterodera zeae [27]): 50%; mortality (Heterodera zeae [28]): 50%; mortality (Heterodera zeae [29]): 50%; mortality (Heterodera zeae [30]): 20%; mortality (Heterodera zeae [31]): 0%; mortality (Heterodera zeae [32]): 10%; Activity (Heterodera zeae [33]): inactive; mortality (Heterodera zeae [34]): 10%; mortality (Heterodera zeae [35]): 0%; mortality (Heterodera zeae [36]): 20%
O=c1c(O)c(-c2ccc(O)c(O)c2)oc2cc(O)cc(O)c12 [QUERCETIN]	inactive	inactive	inactive	inactive	inactive	50	50	40	inactive	70	40	50	40	40	50	50	inactive	inactive	70	50	Activity (Heterodera zeae [21]): inactive; Activity (Heterodera zeae [22]): inactive; mortality (Heterodera zeae [23]): 50%; Activity (Heterodera zeae [24]): inactive; mortality (Heterodera zeae [25]): 50%; mortality (Heterodera zeae [26]): 40%; mortality (Heterodera zeae [27]): 80%; mortality (Heterodera zeae [28]): 70%; mortality (Heterodera zeae [29]): 70%; mortality (Heterodera zeae [30]): 50%; mortality (Heterodera zeae [31]): 40%; mortality (Heterodera zeae [32]): 80%; Activity (Heterodera zeae [33]): inactive; mortality (Heterodera zeae [34]): 40%; mortality (Heterodera zeae [35]): 50%; mortality (Heterodera zeae [36]): 70%
COc1ccc(C(=O)O)cc1 [p-ANISIC ACID]	inactive	inactive	inactive	inactive	inactive	50	20	10	inactive	80	30	30	10	50	80	50	inactive	inactive	60	40	Activity (Heterodera zeae [21]): inactive; Activity (Heterodera zeae [22]): inactive; mortality (Heterodera zeae [23]): 40%; Activity (Heterodera zeae [24]): inactive; mortality (Heterodera zeae [25]): 10%; mortality (Heterodera zeae [26]): 20%; mortality (Heterodera zeae [27]): 50%; mortality (Heterodera zeae [28]): 90%; mortality (Heterodera zeae [29]): 80%; mortality (Heterodera zeae [30]): 50%; mortality (Heterodera zeae [31]): 10%; mortality (Heterodera zeae [32]): 40%; Activity (Heterodera zeae [33]): inactive; mortality (Heterodera zeae [34]): 50%; mortality (Heterodera zeae [35]): 40%; mortality (Heterodera zeae [36]): 50%
